In ChEMBL document CHEMBL5380801, “Development of Substituted Phenyl Dihydrouracil as the Novel Achiral Cereblon Ligands for Targeted Protein Degradation” (J Med Chem, 2023):
Active and inactive are the calls of the source. The rule behind the calls is not given here.

Experiments:
[1] = target: Protein cereblon/DNA damage-binding protein 1 (Homo sapiens, UniProt Q96SW2); experiment: Binding affinity to recombinant human CRBN/DDB1 assessed as dissociation constant incubated for 20 mins by fluorescence polarization assay; assay type: protein assay
[2] = target: Cereblon/Ikaros (Homo sapiens) (UniProt Q96SW2+Q13422); experiment: Protac activity at CRBN/IKZF1 in human MV4-11 cells assessed as induction of IKZF1 degradation at 1 to 10 uM measured after 24 hrs by Western blot analysis; assay type: cell-based; details: dose 1-10 µM
[3] = target: Protein cereblon/Zinc finger protein Aiolos (Homo sapiens) (UniProt Q96SW2+Q9UKT9); experiment: Protac activity at CRBN/IKZF3 in human MV4-11 cells assessed as induction of IKZF3 degradation at 1 to 10 uM measured after 24 hrs by Western blot analysis; assay type: cell-based; details: dose 1-10 µM
[4] = target: Protein cereblon/Eukaryotic peptide chain release factor GTP-binding subunit ERF3A (Homo sapiens) (UniProt Q96SW2+P15170); experiment: Protac activity at CRBN/GSPT1 in human MV4-11 cells assessed as induction of GSPT1 degradation at 1 to 10 uM measured after 24 hrs by Western blot analysis; assay type: cell-based; details: dose 1-10 µM
[5] = Stability in human liver microsomes assessed as parent compound remaining measured after 0.5 hrs in presence of NADPH by LC-MS/MS analysis; assay type: ADME, Microsome; details: read-out: Stability
Summary of the method: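 Human liver microsome incubation; percent parent remaining reported after 0.5 h.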

[6] = Stability in human plasma assessed as parent compound remaining measured after 4 hrs in presence of NADPH by LC-MS/MS analysis; assay type: ADME, cell-free; details: read-out: Stability
Summary of the method: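 Human plasma incubation; percent parent remaining reported after 4.0 h.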

[7] = Stability of the compound in HCl solution at pH 1.0 assessed as parent compound remaining at 100 uM measured after 24 hrs by HPLC analysis; assay type: physicochemical; details: read-out: Stability
Summary of the method: (§1)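 Incubated in buffer at the stated pH at 37 °C; percent parent remaining after 24 h. Ring-opening hydrolysis of the glutarimide or dihydrouracil monitored.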

[8] = Stability of the compound in potassium phosphate buffer at pH 7.4 assessed as parent compound remaining at 100 uM measured after 24 hrs by HPLC analysis; assay type: physicochemical; details: read-out: Stability; summary of the method: as §1
[9] = Stability of the compound in bicine buffer at pH 8.8 assessed as parent compound remaining at 100 uM measured after 24 hrs by HPLC analysis; assay type: physicochemical; details: read-out: Stability; summary of the method: as §1
[10] = tested on: MV4-11; experiment: Induction of apoptosis in human MV4-11 cells assessed as caspase 3 cleavage at 0.01 to 10 nM; assay type: functional, cell-based; details: MV4-11, dose upper 10.0 µM, in the assay text read “0.01 to 10 uM” for “0.01 to 10 nM”
Summary of the method: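 MV4;11 cells treated with the indicated concentrations for 24 h, or for the indicated times. […] Blocked in 5% BSA/TBST; anti-caspase 3 and anti-β-actin overnight in the cold, HRP secondary 1 h at room temperature; ECL detection of full-length and cleaved caspase 3.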

[11] = tested on: MV4-11; experiment: Antiproliferative activity at human MV4-11 cells assessed as reduction in cell viability measured after 72 hrs by Alamar blue dye based analysis; assay type: functional; details: MV4-11, 72 h
Summary of the method: (§2)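 MV4;11 cells (RPMI1640, 10% FBS, 1% Pen/Strep, 37 °C, 5% CO2, used within 20 passages) seeded at 5000–10000 cells/well, then given DMSO or compound at the indicated doses for 72 h. AlamarBlue then added; fluorescence read at ex 530–560 nm, em 590 nm. Signal normalized to DMSO-treated cells; IC50 calculated.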

[12] = tested on: MV4-11; experiment: Induction of cell cycle arrest in human MV4-11 cells assessed as accumulation of cells at G1 phase at 0.01 to 10 uM incubated for 48 hrs by PI staining based flow cytometry analysis; assay type: functional; details: dose 0.01-10 µM
Summary of the method: (§3)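 Cell-cycle distribution determined by flow cytometry (Attune) in MV4;11 cells seeded in 6-well plates and treated with the indicated concentrations for 48 h.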

[13] = tested on: MV4-11; experiment: Induction of cell cycle arrest in human MV4-11 cells assessed as decrease in accumulation of cells at S phase at 0.01 to 10 uM incubated for 48 hrs by PI staining based flow cytometry analysis; assay type: functional; details: dose 0.01-10 µM; summary of the method: as §3
[14] = tested on: MV4-11; experiment: Induction of apoptosis in human MV4-11 cells assessed as viable cells at 10 uM measured after 48 hrs by Annexin V-FITC staining based flow cytometry (reference value: 98.7%); assay type: functional; details: read-out: Activity
[15] = tested on: MV4-11; experiment: Induction of apoptosis in human MV4-11 cells assessed as viable cells at 1 uM measured after 48 hrs by Annexin V-FITC staining based flow cytometry (reference value: 98.7%); assay type: functional; details: read-out: Activity
[16] = tested on: MV4-11; experiment: Induction of apoptosis in human MV4-11 cells assessed as viable cells at 0.1 uM measured after 48 hrs by Annexin V-FITC staining based flow cytometry (reference value: 98.7%); assay type: functional; details: read-out: Activity
[17] = tested on: MV4-11; experiment: Induction of apoptosis in human MV4-11 cells assessed as viable cells at 0.01 uM measured after 48 hrs by Annexin V-FITC staining based flow cytometry (reference value: 98.7%); assay type: functional; details: read-out: Activity
[18] = tested on: MV4-11; experiment: Induction of apoptosis in human MV4-11 cells assessed as early apoptotic cells at 10 uM measured after 48 hrs by Annexin V-FITC staining based flow cytometry (reference value: 0%); assay type: functional
[19] = tested on: MV4-11; experiment: Induction of apoptosis in human MV4-11 cells assessed as early apoptotic cells at 1 uM measured after 48 hrs by Annexin V-FITC staining based flow cytometry (reference value: 0%); assay type: functional
[20] = tested on: MV4-11; experiment: Induction of apoptosis in human MV4-11 cells assessed as early apoptotic cells at 0.1 uM measured after 48 hrs by Annexin V-FITC staining based flow cytometry (reference value: 0%); assay type: functional
[21] = tested on: MV4-11; experiment: Induction of apoptosis in human MV4-11 cells assessed as early apoptotic cells at 0.01 uM measured after 48 hrs by Annexin V-FITC staining based flow cytometry (reference value: 0%); assay type: functional
[22] = tested on: MV4-11; experiment: Induction of apoptosis in human MV4-11 cells assessed as late apoptotic cells at 10 uM measured after 48 hrs by Annexin V-FITC staining based flow cytometry (reference value: 0.42%); assay type: functional
[23] = tested on: MV4-11; experiment: Induction of apoptosis in human MV4-11 cells assessed as late apoptotic cells at 1 uM measured after 48 hrs by Annexin V-FITC staining based flow cytometry (reference value: 0.42%); assay type: functional
[24] = tested on: MV4-11; experiment: Induction of apoptosis in human MV4-11 cells assessed as late apoptotic cells at 0.1 uM measured after 48 hrs by Annexin V-FITC staining based flow cytometry (reference value: 0.42%); assay type: functional
[25] = tested on: MV4-11; experiment: Induction of apoptosis in human MV4-11 cells assessed as late apoptotic cells at 0.01 uM measured after 48 hrs by Annexin V-FITC staining based flow cytometry (reference value: 0.42%); assay type: functional
[26] = tested on: MV4-11; experiment: Induction of apoptosis in human MV4-11 cells assessed as necrotic cells at 10 uM measured after 48 hrs by Annexin V-FITC staining based flow cytometry (reference value: 0.86%); assay type: functional
[27] = tested on: MV4-11; experiment: Induction of apoptosis in human MV4-11 cells assessed as necrotic cells at 1 uM measured after 48 hrs by Annexin V-FITC staining based flow cytometry (reference value: 0.86%); assay type: functional
[28] = tested on: MV4-11; experiment: Induction of apoptosis in human MV4-11 cells assessed as necrotic cells at 0.1 uM measured after 48 hrs by Annexin V-FITC staining based flow cytometry (reference value: 0.86%); assay type: functional
[29] = tested on: MV4-11; experiment: Induction of apoptosis in human MV4-11 cells assessed as necrotic cells at 0.01 uM measured after 48 hrs by Annexin V-FITC staining based flow cytometry (reference value: 0.86%); assay type: functional
[30] = target: Protein cereblon/Bromodomain-containing protein 4 (Homo sapiens) (UniProt O60885+Q96SW2); experiment: Protac activity at CRBN/BRD4 in human MV4-11 cells assessed as degradation of BRD4 at 0.01 to 1 uM incubated for 24 hrs; assay type: cell-based; details: dose 0.01-1 µM
[31] = Stability of the compound in bicine buffer at pH 8.8 assessed as parent compound remaining at 100 uM measured after 2 hrs by HPLC analysis; assay type: physicochemical; details: read-out: Stability
Summary of the method: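 Incubated in pH 8.8 buffer; percent parent remaining reported after 2 h.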

[32] = tested on: MV4-11; experiment: Antiproliferative activity at human MV4-11 cells assessed as reduction in cell viability at upto 100 uM measured after 72 hrs by Alamar blue dye based analysis; assay type: functional; summary of the method: as §2

Sequence of Protein cereblon/Eukaryotic peptide chain release factor GTP-binding subunit ERF3A (Homo sapiens) (P15170 whole entry, looked up): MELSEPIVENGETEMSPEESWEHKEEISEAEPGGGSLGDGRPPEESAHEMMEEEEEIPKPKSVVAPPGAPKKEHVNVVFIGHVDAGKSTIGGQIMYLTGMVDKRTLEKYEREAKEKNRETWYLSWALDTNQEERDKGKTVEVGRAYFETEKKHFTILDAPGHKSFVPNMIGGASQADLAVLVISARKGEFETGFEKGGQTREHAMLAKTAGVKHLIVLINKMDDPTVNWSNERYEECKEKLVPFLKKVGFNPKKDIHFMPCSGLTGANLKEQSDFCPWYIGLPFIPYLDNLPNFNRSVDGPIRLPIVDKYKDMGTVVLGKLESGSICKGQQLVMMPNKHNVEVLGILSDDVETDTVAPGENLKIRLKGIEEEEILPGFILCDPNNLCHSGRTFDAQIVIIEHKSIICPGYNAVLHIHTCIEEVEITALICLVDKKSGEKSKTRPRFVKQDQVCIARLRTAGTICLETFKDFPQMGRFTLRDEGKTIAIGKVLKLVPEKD
Sequence of Protein cereblon/Eukaryotic peptide chain release factor GTP-binding subunit ERF3A (Homo sapiens) (Q96SW2 whole entry, looked up): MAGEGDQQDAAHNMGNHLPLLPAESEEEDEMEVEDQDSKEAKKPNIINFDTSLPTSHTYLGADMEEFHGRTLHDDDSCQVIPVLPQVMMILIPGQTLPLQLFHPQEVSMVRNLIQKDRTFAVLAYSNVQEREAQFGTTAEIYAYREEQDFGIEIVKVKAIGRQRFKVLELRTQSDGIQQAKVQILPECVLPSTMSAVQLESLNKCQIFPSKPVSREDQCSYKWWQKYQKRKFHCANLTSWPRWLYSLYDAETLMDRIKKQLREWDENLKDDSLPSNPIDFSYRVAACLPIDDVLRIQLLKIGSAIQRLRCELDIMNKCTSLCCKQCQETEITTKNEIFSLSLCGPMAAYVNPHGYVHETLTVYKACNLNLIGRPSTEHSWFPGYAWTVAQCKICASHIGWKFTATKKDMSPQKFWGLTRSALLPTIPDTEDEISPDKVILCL
Sequence of Protein cereblon/Zinc finger protein Aiolos (Homo sapiens) (Q96SW2 whole entry, looked up): as above
Sequence of Protein cereblon/Zinc finger protein Aiolos (Homo sapiens) (Q9UKT9 whole entry, looked up): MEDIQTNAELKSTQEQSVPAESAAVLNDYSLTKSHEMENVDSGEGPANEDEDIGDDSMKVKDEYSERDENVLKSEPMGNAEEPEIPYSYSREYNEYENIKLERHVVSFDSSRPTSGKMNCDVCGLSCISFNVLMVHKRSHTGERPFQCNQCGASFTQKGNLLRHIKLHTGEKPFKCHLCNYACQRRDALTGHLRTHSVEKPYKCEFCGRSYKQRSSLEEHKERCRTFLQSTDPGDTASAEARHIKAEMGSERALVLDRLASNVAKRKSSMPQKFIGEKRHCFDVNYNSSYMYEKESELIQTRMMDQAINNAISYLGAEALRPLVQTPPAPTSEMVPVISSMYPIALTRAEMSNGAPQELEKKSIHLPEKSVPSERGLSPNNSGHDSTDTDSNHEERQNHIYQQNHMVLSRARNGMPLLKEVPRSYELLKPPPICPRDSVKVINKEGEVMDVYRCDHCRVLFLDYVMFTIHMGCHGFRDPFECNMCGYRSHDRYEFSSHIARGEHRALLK
Sequence of Protein cereblon/DNA damage-binding protein 1 (Q96SW2 whole entry): as the sequence (Q96SW2 whole entry, looked up) above
Sequence of Protein cereblon/DNA damage-binding protein 1 (Q16531 whole entry, further chain): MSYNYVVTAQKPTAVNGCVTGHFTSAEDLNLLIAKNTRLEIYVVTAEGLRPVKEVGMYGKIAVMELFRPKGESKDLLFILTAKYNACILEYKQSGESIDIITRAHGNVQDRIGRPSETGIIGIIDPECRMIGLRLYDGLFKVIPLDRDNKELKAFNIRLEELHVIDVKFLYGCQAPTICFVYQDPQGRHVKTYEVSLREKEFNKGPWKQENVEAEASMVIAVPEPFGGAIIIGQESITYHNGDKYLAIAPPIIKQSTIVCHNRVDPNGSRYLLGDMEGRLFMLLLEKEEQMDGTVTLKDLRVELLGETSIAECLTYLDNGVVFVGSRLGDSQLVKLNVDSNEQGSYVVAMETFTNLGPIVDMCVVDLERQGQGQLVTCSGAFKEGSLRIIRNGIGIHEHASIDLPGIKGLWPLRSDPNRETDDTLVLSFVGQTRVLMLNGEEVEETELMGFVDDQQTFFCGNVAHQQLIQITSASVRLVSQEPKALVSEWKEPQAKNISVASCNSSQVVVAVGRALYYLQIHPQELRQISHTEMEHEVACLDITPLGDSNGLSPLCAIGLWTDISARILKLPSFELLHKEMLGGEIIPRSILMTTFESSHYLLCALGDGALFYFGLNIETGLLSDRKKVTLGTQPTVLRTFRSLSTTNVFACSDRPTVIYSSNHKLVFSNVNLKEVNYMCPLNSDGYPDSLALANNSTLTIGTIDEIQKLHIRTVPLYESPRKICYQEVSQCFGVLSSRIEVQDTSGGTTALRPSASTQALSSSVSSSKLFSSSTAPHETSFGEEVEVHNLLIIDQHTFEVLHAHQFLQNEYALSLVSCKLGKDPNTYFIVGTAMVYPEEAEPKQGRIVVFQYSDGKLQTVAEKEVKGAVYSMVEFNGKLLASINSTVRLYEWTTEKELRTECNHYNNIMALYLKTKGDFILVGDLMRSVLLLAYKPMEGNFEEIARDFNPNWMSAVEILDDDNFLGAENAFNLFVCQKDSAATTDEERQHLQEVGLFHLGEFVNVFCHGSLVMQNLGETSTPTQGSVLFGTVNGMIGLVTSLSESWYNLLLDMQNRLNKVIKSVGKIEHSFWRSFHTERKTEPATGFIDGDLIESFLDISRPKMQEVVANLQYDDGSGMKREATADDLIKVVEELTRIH
Sequence of Protein cereblon/Bromodomain-containing protein 4 (Homo sapiens) (Q96SW2 whole entry, looked up, other chains not shown): as the sequence (Q96SW2 whole entry, looked up) above

CC(=O)NCCC#Cc1cccc(N2CCC(=O)NC2=O)c1C
Kd [1]: 630 nM | Activity [2]: inactive | Activity [3]: inactive | Activity [4]: inactive | remaining at 0.5 h [5]: 90% | remaining at 4 h [6]: 102% | remaining at 24 h, 100 µM [7]: > 99% | remaining at 24 h, 100 µM [8]: > 99% | remaining at 24 h, 100 µM [9]: 90%

CCNC(=O)COc1cccc(N2CCC(=O)NC2=O)c1C
Kd [1]: 2140 nM | Activity [2]: inactive | Activity [3]: inactive | Activity [4]: inactive | remaining at 0.5 h [5]: 100% | remaining at 4 h [6]: 88% | remaining at 24 h, 100 µM [7]: > 99% | remaining at 24 h, 100 µM [8]: > 99% | remaining at 24 h, 100 µM [9]: 95%

Cc1sc2c(c1C)C(c1ccc(Cl)cc1)=N[C@@H](CC(=O)NC1CCN(C(=O)COc3cccc(N4CCC(=O)NC4=O)c3C)CC1)c1nnc(C)n1-2
Activity [10]: Active | IC50 [11]: 1.1 nM | Activity [12]: Active | Activity [13]: Active | viability at 10 µM [14]: 3.88% | viability at 1 µM [15]: 7.3% | viability at 0.1 µM [16]: 17.1% | viability at 0.01 µM [17]: 77.2% | Activity [18]: 5.77% | Activity [19]: 0.49% | Activity [20]: 1.13% | Activity [21]: 0.32% | Activity [22]: 88.7% | Activity [23]: 43.6% | Activity [24]: 42.3% | Activity [25]: 13.4% | Activity [26]: 16.9% | Activity [27]: 48.7% | Activity [28]: 39.4% | Activity [29]: 9.13%

Cc1ccccc1N1CCC(=O)NC1=O
Kd [1]: 1240 nM

Cc1sc2c(c1C)C(c1ccc(Cl)cc1)=N[C@@H](CC(=O)NC1CCN(C(=O)COc3cccc(N4CCC(=O)N(C)C4=O)c3C)CC1)c1nnc(C)n1-2
Activity [30]: inactive

CC(C)(C)OC(=O)NCC#Cc1cccc(N2CCC(=O)NC2=O)c1
Kd [1]: 530 nM

Cc1c(C#CCNC(=O)OC(C)(C)C)cccc1N1CCC(=O)NC1=O
Activity [2]: inactive | Activity [3]: inactive | Activity [4]: inactive | remaining at 0.5 h [5]: 87% | remaining at 4 h [6]: 97% | remaining at 24 h, 100 µM [7]: > 99% | remaining at 24 h, 100 µM [8]: > 99% | remaining at 24 h, 100 µM [9]: 93%

Nc1cccc2c1CN(C1CCC(=O)NC1=O)C2=O (stereo not given) [LENALIDOMIDE]
remaining at 0.5 h [5]: 89% | remaining at 4 h [6]: 62% | remaining at 24 h, 100 µM [7]: > 99% | remaining at 24 h, 100 µM [8]: 39% | remaining at 2 h, 100 µM [31]: 20%

Cc1c(OCC(=O)N2CCCCC2)cccc1N1CCC(=O)NC1=O
Kd [1]: 1100 nM | Activity [2]: inactive | Activity [3]: inactive | Activity [4]: inactive | remaining at 0.5 h [5]: 85% | remaining at 4 h [6]: 81% | remaining at 24 h, 100 µM [7]: > 99% | remaining at 24 h, 100 µM [8]: > 99% | remaining at 24 h, 100 µM [9]: 95% | Activity [32]: inactive

Cc1c(OCC(=O)OC(C)(C)C)cccc1N1CCC(=O)NC1=O
Kd [1]: 1200 nM
